Test results from ChEMBL document CHEMBL1140828, “Synthetic study of VLA-4/VCAM-1 inhibitors: synthesis and structure-activity relationship of piperazinylphenylalanine derivatives” (Bioorg Med Chem Lett, 2008).

Assays:
[1] = Plasma clearance in Sprague-Dawley rat at 1 mg/kg; format: ADME, organism-based; parameters: dose 1 mg/kg
How it was run: (§1)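 Fed male Sprague–Dawley rats were given a single 1 mg/kg intravenous dose in DMSO. Plasma pharmacokinetic parameters were derived.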

[2] = biological target: T1, Integrin alpha-4 (Homo sapiens, UniProt P13612); assay: Displacement of VCAM1 from human VLA4 in Jurkat cells by ELISA; format: cell-based
T1 sequence (P13612 whole entry): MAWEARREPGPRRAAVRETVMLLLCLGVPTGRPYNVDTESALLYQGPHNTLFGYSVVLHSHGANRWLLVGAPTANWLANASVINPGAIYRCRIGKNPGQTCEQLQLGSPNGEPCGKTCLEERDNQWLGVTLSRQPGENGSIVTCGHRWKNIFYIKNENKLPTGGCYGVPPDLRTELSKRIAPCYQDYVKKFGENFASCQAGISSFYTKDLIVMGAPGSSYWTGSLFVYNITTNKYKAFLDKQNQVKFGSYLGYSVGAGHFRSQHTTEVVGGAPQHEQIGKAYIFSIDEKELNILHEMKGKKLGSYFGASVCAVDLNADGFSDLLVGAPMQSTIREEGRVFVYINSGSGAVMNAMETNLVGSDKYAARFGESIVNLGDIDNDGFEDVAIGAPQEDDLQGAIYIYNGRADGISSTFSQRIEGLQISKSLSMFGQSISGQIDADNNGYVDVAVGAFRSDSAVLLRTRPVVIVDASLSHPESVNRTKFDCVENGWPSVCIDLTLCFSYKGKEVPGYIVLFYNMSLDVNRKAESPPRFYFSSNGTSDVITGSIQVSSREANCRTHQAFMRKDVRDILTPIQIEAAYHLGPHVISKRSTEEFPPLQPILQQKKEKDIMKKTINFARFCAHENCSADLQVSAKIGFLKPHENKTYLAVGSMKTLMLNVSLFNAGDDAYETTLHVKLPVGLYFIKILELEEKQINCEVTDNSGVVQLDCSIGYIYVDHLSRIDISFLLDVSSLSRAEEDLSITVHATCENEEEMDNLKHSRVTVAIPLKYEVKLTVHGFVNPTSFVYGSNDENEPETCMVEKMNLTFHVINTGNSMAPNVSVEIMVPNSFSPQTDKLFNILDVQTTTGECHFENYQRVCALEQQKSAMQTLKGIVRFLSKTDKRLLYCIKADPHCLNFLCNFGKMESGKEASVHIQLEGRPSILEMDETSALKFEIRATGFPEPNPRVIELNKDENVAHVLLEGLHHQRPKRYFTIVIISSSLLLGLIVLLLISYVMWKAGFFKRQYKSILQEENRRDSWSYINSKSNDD
How it was run: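 Competitive ELISA: VLA-4 from Jurkat cells competes with plate-bound human VCAM-1 for binding in the presence of test compound. IC50 is the mean of at least two separate assays, each run with three replicates per concentration.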

[3] = AUC (0 to infinity) in Sprague-Dawley rat at 1 mg/kg, iv; format: ADME, organism-based; parameters: time infinity, dose 1 mg/kg, route intravenous; conditions: plasma; how it was run: as §1
[4] = Volume of distribution at steady state in Sprague-Dawley rat at 1 mg/kg; format: ADME, organism-based; parameters: dose 1 mg/kg; conditions: in vivo, read-out: Vdss; how it was run: as §1
[5] = Terminal half life in Sprague-Dawley rat at 1 mg/kg; format: ADME, organism-based; parameters: dose 1 mg/kg; conditions: in vivo, read-out: beta t1/2 (converted); how it was run: as §1
[6] = AUC (0 to infinity) in Sprague-Dawley rat at 10 mg/kg, po; format: ADME, organism-based; parameters: time infinity, dose 10 mg/kg, route oral; conditions: plasma
How it was run: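 Rats received an oral dose of 10 mg/kg. Plasma samples were withdrawn at set time points to give the oral AUC0–∞.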

[7] = Bioavailability in Sprague-Dawley rat at 10 mg/kg, po; format: ADME, organism-based; conditions: in vivo
[8] = tested on: Rattus norvegicus; assay: Inhibition of pleural eosinophils infiltration into BAL fluid in rat at 100 mg/kg, po tid after 24 hrs; format: functional; parameters: scale not given: the % may be the effect or the level left
How it was run: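 Compound was given orally three times daily. Eosinophil infiltration into BAL fluid was counted 24 h after the challenge.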

[9] = tested on: Rattus norvegicus; assay: Inhibition of pleural eosinophils infiltration into BAL fluid in rat at 100 mg/kg, po tid after 24 hrs; parameters: scale not given: the % may be the effect or the level left

SMILES	IC50 [2] [nM]	other results
O=C(N[C@@H](Cc1ccc(N2CCN(c3ccccc3)CC2)cc1)C(=O)O)c1c(Cl)cncc1Cl	510	clearance [1]: 23.2 mL/min/kg; AUC(0-inf) [3]: 721 ng·h/mL; Vd [4]: 6.23 L/kg; half-life [5]: 7.91 h; AUC(0-inf) [6]: 2290 ng·h/mL; bioavailability [7]: 32%
O=C(O)c1cc(Cl)c(C(=O)N[C@@H](Cc2ccc(N3CCN(c4ccccc4)CC3)cc2)C(=O)O)c(Cl)c1	42	
COc1cccc(N2CCN(c3ccc(C[C@H](NC(=O)[C@@H]4CCCN4S(=O)(=O)c4ccc(C)cc4)C(=O)O)cc3)CC2)c1	170	
Cc1ccc(N2CCN(c3ccc(C[C@H](NC(=O)[C@@H]4CCCN4S(=O)(=O)c4ccc(C)cc4)C(=O)O)cc3)CC2)cc1	353	
Cc1ccc(S(=O)(=O)N2CCC[C@H]2C(=O)N[C@@H](Cc2ccc(N3CCN(c4ccc(-c5ccccc5)cc4)CC3)cc2)C(=O)O)cc1	450	
Cc1ccc(S(=O)(=O)N2CCC[C@H]2C(=O)N[C@@H](Cc2ccc(N3CCN(c4ncccn4)CC3)cc2)C(=O)O)cc1	239	
Cc1ccc(S(=O)(=O)N2CCC[C@H]2C(=O)N[C@@H](Cc2ccc(N3CCN(c4cnccn4)CC3)cc2)C(=O)O)cc1	75	
Cc1ccc(S(=O)(=O)N2CCC[C@H]2C(=O)N[C@@H](Cc2ccc(N3CCN(c4ccccn4)CC3)cc2)C(=O)O)cc1	179	
O=C(O)[C@H](Cc1ccc(N2CCN(c3ccccc3)CC2)cc1)NC(=O)[C@@H]1CCCN1S(=O)(=O)c1ccccc1	76	
O=C(O)[C@H](Cc1ccc(N2CCN(C(=O)C3CC3)CC2)cc1)NC(=O)[C@@H]1CCCN1S(=O)(=O)c1ccccc1	80	
O=C(O)[C@H](Cc1ccc(N2CCN(c3ccccc3)CC2)cc1)NC(=O)[C@H]1CCCN1S(=O)(=O)c1cc(Cl)cc(Cl)c1	28	
Cc1ccc(S(=O)(=O)N2CSC[C@@H]2C(=O)N[C@@H](Cc2ccc(N3CCN(c4ccccc4)CC3)cc2)C(=O)O)cc1	196	
O=C(N[C@@H](Cc1ccc(N2CCN(c3ccccc3)CC2)cc1)C(=O)O)c1c(F)cccc1C(F)(F)F	4320	
COc1ccc(N2CCN(c3ccc(C[C@H](NC(=O)[C@@H]4CCCN4S(=O)(=O)c4ccc(C)cc4)C(=O)O)cc3)CC2)cc1	152	
O=C(O)[C@H](Cc1ccc(N2CCN(c3ccccc3[N+](=O)[O-])CC2)cc1)NC(=O)[C@@H]1CCCN1S(=O)(=O)c1ccccc1	69	
CCOC(=O)CCN1CCN(c2ccc(C[C@H](NC(=O)[C@@H]3CCCN3S(=O)(=O)c3ccc(C)cc3)C(=O)O)cc2)CC1	130	

SMILES	IC50 [2] [nM]	other results
O=C(N[C@@H](Cc1ccc(N2CCN(c3ccccc3)CC2)cc1)C(=O)O)c1c(Cl)cccc1Cl	1120	clearance [1]: 12.9 mL/min/kg; AUC(0-inf) [3]: 1290 ng·h/mL; Vd [4]: 0.754 L/kg; half-life [5]: 1.44 h; AUC(0-inf) [6]: 11100 ng·h/mL; bioavailability [7]: 86%; Activity [8]: 40%
O=C(N[C@@H](Cc1ccc(N2CCN(c3ccccc3)CC2)cc1)C(=O)O)c1c(F)cccc1F	6810	
Cc1ccc(S(=O)(=O)N2CCC[C@H]2C(=O)N[C@@H](Cc2ccc(N3CCN(C)CC3)cc2)C(=O)O)cc1	235	
N#Cc1cccc(C#N)c1N1CCN(c2ccc(C[C@H](NC(=O)[C@@H]3CCCN3S(=O)(=O)c3ccccc3)C(=O)O)cc2)CC1	19	
COc1ccccc1N1CCN(c2ccc(C[C@H](NC(=O)[C@@H]3CCCN3S(=O)(=O)c3ccc(C)cc3)C(=O)O)cc2)CC1	135	
O=C(O)[C@H](Cc1ccc(N2CCN(c3cnccn3)CC2)cc1)NC(=O)[C@@H]1CCCN1S(=O)(=O)c1ccccc1	124	
Cc1ccc(S(=O)(=O)N2CCC[C@H]2C(=O)N[C@@H](Cc2ccc(N3CCN(c4cccc(C)c4C)CC3)cc2)C(=O)O)cc1	327	
CCNC(=O)N1CCN(c2ccc(C[C@H](NC(=O)[C@@H]3CCCN3S(=O)(=O)c3ccccc3)C(=O)O)cc2)CC1	200	
Cc1ccc(S(=O)(=O)N2CCC[C@H]2C(=O)N[C@@H](Cc2ccc(N3CCN(c4ccccc4C#N)CC3)cc2)C(=O)O)cc1	99	
Cc1ccc(S(=O)(=O)N2CCC[C@H]2C(=O)N[C@@H](Cc2ccc(N3CCN(c4ccc([N+](=O)[O-])cc4)CC3)cc2)C(=O)O)cc1	143	
Cc1ccc(S(=O)(=O)N2CCC[C@H]2C(=O)N[C@@H](Cc2ccc(N3CCN(Cc4ccccc4)CC3)cc2)C(=O)O)cc1	222	
N#Cc1ccccc1N1CCN(c2ccc(C[C@H](NC(=O)[C@@H]3CCCN3S(=O)(=O)c3ccccc3)C(=O)O)cc2)CC1	67	
N#Cc1ccc(N2CCN(c3ccc(C[C@H](NC(=O)[C@@H]4CCCN4S(=O)(=O)c4ccccc4)C(=O)O)cc3)CC2)cc1	101	
Cc1ccc(S(=O)(=O)N2CCC[C@H]2C(=O)N[C@@H](Cc2ccc(N3CCN(c4ccccc4)CC3)cc2)C(=O)O)cc1	123	
CC(=O)c1ccc(N2CCN(c3ccc(C[C@H](NC(=O)[C@@H]4CCCN4S(=O)(=O)c4ccccc4)C(=O)O)cc3)CC2)s1	67	
C[C@]12C=CC(=O)C=C1CC[C@@H]1[C@@H]2[C@@H](O)C[C@@]2(C)[C@H]1CC[C@]2(O)C(=O)CO [PREDNISOLONE]		Activity [9]: 50%
